The values below come from the EternaBench riboswitch data.

This series relates to MS2 coat protein. Briefly: apparent Kd, MS2 coat protein; higher = weaker binding; RNA-MaP array; FMN 200 µM where present. Summed up:
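SNAP-549-labelled MS2 coat protein, doubled from 0.7 or 1.5 nM to 3 µM, was titrated over designs transcribed by stalled E. coli RNA polymerase on Illumina sequencing-chip clusters. Titrations were run without and then with constant ligand in 100 mM Tris-HCl pH 7.5, 80 mM KCl, 4 mM MgCl2, BSA, DTT, yeast tRNA and Tween-20. The apparent Kd is the median of filtered per-cluster fits to green signal normalised to red-channel RNA signal and control-cluster median Fmax.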

Where [1] appears, read: designed as: OFF switch for flavin mononucleotide, no ligand.
Where [2] appears, read: ligand present: flavin mononucleotide, designed as: OFF switch for flavin mononucleotide.
The mark [3] stands for this setting: designed as: ON switch for flavin mononucleotide, no ligand.
Setting [4] is: ligand present: flavin mononucleotide, designed as: ON switch for flavin mononucleotide.

“CUGUUAUAGGUCCAUUUUUUCAACAUGAGGAUCACCCAUGUGCAGGAUAUCGUGUUAAUUUUCAUCGAGAAGGGCAUAGUCACG”: the apparent Kd (usually a dissociation constant that holds for the conditions of the assay) under setting [1] was 30.1 nM and the “apparent Kd” value under setting [2] was 63.8 nM.

“UUGGUAUUUGUAGGAUAUCUGUCGCCACCGUGUGGAGAAGGACGAACAUGAGGAUCACCCAUGUAUCAUGGUGUGGGCUUUGUU”: the “apparent Kd” value is, setting by setting: under setting [1], 757 nM; under setting [2], 710 nM.

“UCGCUGCGAGGAUAUACGUGCGCGCGCUCGCGUUCGCGCGUACAUGAGGAUCACCCAUGUAGAAGGCGCGCUGC”: the “apparent Kd” value stood at 13.5 nM under setting [1] and 13.2 nM under setting [2].

With “CCAACGUACAAUUUAGAUCUACAUGAGGAUCACCCAUGUACGGAGGAUAUCAGCUCGAAUAGAGCUGAGAAGGCCGAAUUAAUU”, the “apparent Kd” value by setting is: under setting [3], 371 nM; under setting [4], 89.4 nM.

Consider “CCCGGACAUGAGGAUCACCCAUGUUAGGAUAUCUAGAGGAUCUAAACCGAAUAGAUCCAGAGAAGGGAUGUGGG”, for which the “apparent Kd” value under setting [2] was determined as 46.5 nM.

Consider “AAAUGCCUGUCGAUGCUCGACAUGAGGAUCACCCAUGUAUAGCAGGAUAUGCAGAACUGACUCGUGCAGAAGGGCUAUACCUAA”, for which the “apparent Kd” value is, setting by setting: under setting [1], 38.2 nM; under setting [2], 315 nM.

Regarding “CAGAAGUCAGGAUAUGCUGCUCGUCACUUGCGUGAUGAGUAGCAGAAGGGACAUGAGGAUCACCCAUGUAAAGC”, the “apparent Kd” value runs as follows: under setting [1], 53.5 nM; under setting [2], 87.1 nM.

Turning to “AACUACUCUGUGAGGAUAUGCGAUCGUUGAUCAAAGCAGAAGGCACAUGAGGAUCACCCAUGUUCCUACGAGGG”, the “apparent Kd” value under setting [1] worked out at 29.3 nM and the “apparent Kd” value under setting [2] worked out at 73.1 nM.

For “CAUGUCUGAGGAUAUCGUUUUUUGUACAUGAGGAUCACCCAUGUCCUAUUUUUUUUAUUUCGAGAAGGCAGUGUAU”, the “apparent Kd” value runs as follows: under setting [1], 47.7 nM; under setting [2], 37.7 nM.

Take “AAGAAGUCAGGAUAUCGUGCUCGUCACUUGCGUGAUGAGUACGAGAAGGGACAUGAGGAUCACCCAUGUAAAGA”: the “apparent Kd” value by setting is: under setting [1], 52.4 nM; under setting [2], 52.5 nM.

Consider “UGUACCGUUGGAACGCGUCGAGUACAUGAGGAUCACCCAUGUCAGGAUAUGUGGCGAAAGGUAGCACAGAAGGGACAUAGAAGA”, for which the “apparent Kd” value under setting [1] was 32.6 nM and the “apparent Kd” value under setting [2] is 92.3 nM.

Turning to “ACAUUUAAUACAGGAUAUGUUAGUAUACAGUAGAUUGGUUAUUACACAACAACAGAAGGGUAGAACAUGAGGAUCACCCAUGUA”, the “apparent Kd” value under setting [3] stood at 85.1 nM and the “apparent Kd” value under setting [4] amounted to 55.3 nM.

In the case of “AACAUGAGGAUCACCCAUGUCCCACCAGAAGGCUGGCGGUGGUAGGAAAGGCUACGACAAAUAACAGAGGAUAUGGUGAAUGCA”, the “apparent Kd” value by setting is: under setting [3], 88.9 nM; under setting [4], 20.8 nM.

In the case of “AGCAUGUAAGGAUAUGUAACGCGGCUUUCAUUCGCCGUCCCACAGAAGGUACAUGAGGAUCACCCAUGUGCUCC”, the “apparent Kd” value is, setting by setting: under setting [1], 38.1 nM; under setting [2], 87.6 nM.

As to “UCCCGGUAAGAAGGAUAUACAUGAGGAUCACCCAUGUAUUAAACAUAUACUGGCCGUGGCCUUGUGUAGAAGGUCUGUCGGUCA”, the “apparent Kd” value was 6.75 nM under setting [1] and 5.97 nM under setting [2].

For “GGACUGGACUAGAAGGGUGAUGCGCUCGCAGACACAGGAUAUAGUCACAUGAGGAUCACCCAUGUCGGUCCAUGUAAAGAAACU”, the “apparent Kd” value under setting [3] was determined as 20.2 nM and the “apparent Kd” value under setting [4] was found to be 14.8 nM.

With “GGAGACCUCACAGGAUAUGCUGGACUUUGUCCAGCAGAAGGGUGACUAAACAUGAGGAUCACCCAUGUGGUCUCCAAAUUUAAU”, the “apparent Kd” value is, setting by setting: under setting [3], 740 nM; under setting [4], 68.2 nM.

On to “CGAAGCCCGUAGAAGGGUGACAUGAGGAUCACCCAUGUGCGAGCGGAGGGAGUCAGCGGCUCGCCACAGGAUAUACGGAGCUCG”, for which the “apparent Kd” value turned out to be 151 nM under setting [3] and 67.9 nM under setting [4].

On to “AAAACUGGAGGAUAUACAUGAGGAUCACCCAUGUGUGGGUAGGCUGUGUCGGCGUCAGGUAGAAGGCCACAAAA”, for which the “apparent Kd” value under setting [1] stood at 92.3 nM and the “apparent Kd” value under setting [2] is 136 nM.

For the sequence “GAAUACACCCGACGGGUGUCCGGCAAGGAUAUGAUGAGGGCGAUGCUACAUGAGGAUCACCCAUGUCAGAAGGUGCCCUCCAGG”, the “apparent Kd” value under setting [1] worked out at 6.59 nM and the “apparent Kd” value under setting [2] was found to be 7.19 nM.

Turning to “CAAUGUCAAAAGGAUAUUGCCAGCAUAAAUGGUCGAGAAGGUUUGACAUGAGGAUCACCCAUGUAAUGAACCUG”, the “apparent Kd” value is, setting by setting: under setting [1], 14.6 nM; under setting [2], 51.2 nM.

Regarding “AUACCACGAGGAUAUCGUCUAUAAUACAUGAGGAUCACCCAUGUUAUAUCUGUAAUGUUUCGAGAAGGCGUUUGUU”, the “apparent Kd” value was 24.3 nM under setting [1] and 17.1 nM under setting [2].

On to “CCUCCACAUGAGGAUCACCCAUGUCAGGAUAUCGUGUGUUUUUUUUCGGUCUUUCGUGCGAGAAGGGACGUCUU”, for which the “apparent Kd” value runs as follows: under setting [1], 30.5 nM; under setting [2], 33.8 nM.

Regarding “CUGUGAUGGAUCCAGAAUUACAACAUGAGGAUCACCCAUGUGCAGGAUAUCGGGUUGAUAGGCGCCGAGAAGGGUAUAAUCACG”, the “apparent Kd” value was determined as 110 nM under setting [1] and 105 nM under setting [2].

With “AACUAAGUAUUAAUGGUGUCUGACAGAAGGCAAUAGGUUGUGACCGACAUGAGGAUCACCCAUGUUGAGGAUAUGUCUAGCUAC”, the “apparent Kd” value is, setting by setting: under setting [1], 44.7 nM; under setting [2], 308 nM.

Regarding “CUGGUUGUCGUAGGAUAUGUAGGAUAUUCCUACAUGAGGAUCACCCAUGUUCGCAUGGAAGAAGGACAGAAGGACGAUGACCAU”, the “apparent Kd” value is, setting by setting: under setting [3], 1020 nM; under setting [4], 9.16 nM.

“AUCGGUCCGUAGAAGGGUGACAUGAGGAUCACCCAUGUGCCGUGUGCAUUUAUGCCUCCACGGCCACAGGAUAUACGGAGUUGA”: the “apparent Kd” value stood at 80.1 nM under setting [3] and 39.1 nM under setting [4].

For the sequence “GGGUACAUCGGAGGAUAUCAUGUAAAUACAUGAGGAUCACCCAUGUCGAUGGAGACAGCGGAGAUUGAGAAGGCCGAUGUACCG”, the “apparent Kd” value stood at 105 nM under setting [3] and 190 nM under setting [4].

Take “AUACAUGAGGAUCACCCAUGUUACUGGGUCUUUUUAGAACGUAGAAGGAUGAUAUUAUAAAUAUCAUAGGAUAUACUAUAUUGU”: the “apparent Kd” value under setting [1] is 52 nM and the “apparent Kd” value under setting [2] was found to be 59.5 nM.

Consider “ACGAGGUCAGGAUAUACGGAGAGAGGGAGUUGGUUAGGGUAACAUGAGGAUCACCCAUGUAGAAGGGACUAGGG”, for which the “apparent Kd” value by setting is: under setting [1], 48.6 nM; under setting [2], 40.3 nM.

“AACUAACAUGAGGAUCACCCAUGUCAGGAUAUGCAACGAUCGAUCGAUCGAUCGAUCAGCAGAAGGGACACUAA”: the “apparent Kd” value runs as follows: under setting [1], 20.1 nM; under setting [2], 36 nM.

For “AGCUGGUGACAGCAAGAAACUUCACAUGAGGAUCACCCAUGUAGAAGGCUGUACGGUUACCGUACAGAGGAUAUACAUUGAAGA”, the “apparent Kd” value worked out at 5.59 nM under setting [1] and 8.63 nM under setting [2].

As to “GAGAUUUUGUAAGGAUAUACUCUGUGAUGAAGAGUAGAAGGUACUUACAUGAGGAUCACCCAUGUUUAACGAGAUACUAAUCGU”, the “apparent Kd” value under setting [3] was 57 nM and the “apparent Kd” value under setting [4] was determined as 23.3 nM.

In the case of “GAUUAACAUGAGGAUCACCCAUGUGAGGAUAUGGAAUGGCUCAUUGUCUGAUUUCCGUCUAGAAGGCACAUCUU”, the “apparent Kd” value came out at 46.7 nM under setting [1] and 45 nM under setting [2].

Consider “AGUAUACAUGAGGAUCACCCAUGUCUGUAACGGACAGGAUAUGCGUUGCAUCACUGUAAUGCAGAAGGGUCCUGUA”, for which the “apparent Kd” value by setting is: under setting [3], 296 nM; under setting [4], 45.2 nM.

Consider “CAGCGGUCAGGAUAUGCAUGGCGGGACUUGCGUCGUGGCGUGGAGAAGGGACAUGAGGAUCACCCAUGUGGGAA”, for which the “apparent Kd” value worked out at 134 nM under setting [1] and 81.9 nM under setting [2].

As to “AUUUAGUCAGGAUAUACAUGAGGAUCACCCAUGUAAACUUUUAGUUUAAUUUGAAUGUGUAGAAGGGACAUUUU”, the “apparent Kd” value reads like this: under setting [1], 28.8 nM; under setting [2], 29.8 nM.

With “CAGCGAAAGCUGAAUCUGUAGAGAGAGGAUAUACAAGAAUAAGUCCAUACAUGAGGAUCACCCAUGUAGAAGGCUCUCUACAGU”, the “apparent Kd” value amounted to 7.28 nM under setting [1] and 25.4 nM under setting [2].

Take “CUAUAGAUAUGAGGAUAUGUAUAUCCAACAUGAGGAUCACCCAUGUUGAUGAUCACGUAUGUAAAGCAGAAGGCAUAUCUAUAG”: the “apparent Kd” value under setting [4] is 6.41 nM.

Consider “AAAAAACAUGAGGAUCACCCAUGUAAGGAUAUCUAAAAUAAAAGAAAAAUAAAGAAAAGGAGAAGGUACAAGGA”, for which the “apparent Kd” value under setting [1] is 24.5 nM and the “apparent Kd” value under setting [2] worked out at 35.1 nM.

Regarding “AUCAGCUCGUCAGGAUAUACGUCCCUGCGUCAGCAGUGUGGUAAGAUCACAUGAGGAUCACCCAUGUAGAAGGGACGAGCUGAU”, the “apparent Kd” value stood at 22.9 nM under setting [1] and 312 nM under setting [2].

In the case of “AUGAGUAAAGCAGGAUAUCUAUUGUCUCUGUAACAUGAGGAUCACCCAUGUAGAGAAGGGCUUAGUCAUACACUUCGAAGUUGA”, the “apparent Kd” value under setting [1] came out at 9.13 nM and the “apparent Kd” value under setting [2] amounted to 10.1 nM.

With “AAAAGGCAUCGUGACAUGAGGAUCACCCAUGUGAUUUGCUCACAGGAUAUCAUGCUCACGGAGCCUGAGAAGGGUGAAAGCUAA”, the “apparent Kd” value was 28.7 nM under setting [3] and 54.7 nM under setting [4].

In the case of “UAAACACCCUCAUGUGCCUGAGGACAUGAGGAUCACCCAUGUAAGGAUAUAGCCAUUAAAUCUAACUAGAAGGUAUAGGAAAUC”, the “apparent Kd” value was determined as 597 nM under setting [1] and 476 nM under setting [2].

In the case of “GUCGGAAACGACAAGUAGCAAUCGGAGGAUAUUCAUGAAAACAUGAGGAUCACCCAUGUAAAUUGGGAGAAGGCCGAUUGCUAC”, the “apparent Kd” value was 91.6 nM under setting [3] and 8.48 nM under setting [4].

As for “GUGGCACAUGAGGAUCACCCAUGUCAGGAUAUCGCGUGGUUUUUUUCGGCCGCGCGCGCGAGAAGGGACGUCUU”, the “apparent Kd” value turned out to be 31.1 nM under setting [1] and 29.1 nM under setting [2].

Turning to “AUGGUUGUCGUAGGAUAUGUAGGAUAUUCCUACAUGAGGAUCACCCAUGUUCGCAUGGAAGAAGGACAGAAGGACGAUGACCAG”, the “apparent Kd” value was 1020 nM under setting [3] and 9.57 nM under setting [4].

Consider “CGUUCACAUGAGGAUCACCCAUGUCAGAUUUGGUCAGGAUAUGGUCGGCAUCCGCUAUUGCCAGAAGGGACUGUUG”, for which the “apparent Kd” value runs as follows: under setting [3], 55.3 nM; under setting [4], 36.3 nM.
